CHO parental Ca: ATP-evoked calcium signal inhibitors, parental CHO, primary screen, counter-screen for OX1R antagonist project, cell-based, fluorescence, Fluo-8 calcium dye; parental CHO-K1, ATP-induced calcium, Fluo-8 fluorescence; inhibition, % at 5.6 µM; hit rate 0.63% among 330,000; AID 463079, 2010;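 active = inhibition above that plate's mean sample inhibition plus 3 SD, cut at about 26% in these data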
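Material – parental CHO cells · Reagent – ATP stimulus · Compound – single nominal dose of 5.6 µM per compound · Detection – Fluo-8 fluorescence · Read-out basis – percent inhibition of calcium signal · Controls – ATP-challenged DMSO wells low, unchallenged DMSO wells high · Repeats – no replicates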
OX1R antag-1: antagonists of human orexin 1 receptor (OX1R) | Orexin/Hypocretin receptor type 1 (Homo sapiens), O43613 | OX1R-expressing cells, FRET antagonist read-out | inhibition, % at 6.6 µM | hit rate 1.8% among 330,000 | AID 485270, 2010; in the data active = inhibition mostly above about 38%, no sharp cut-off; inactive = mostly below about 40%
Target sequence (O43613 whole entry, looked up): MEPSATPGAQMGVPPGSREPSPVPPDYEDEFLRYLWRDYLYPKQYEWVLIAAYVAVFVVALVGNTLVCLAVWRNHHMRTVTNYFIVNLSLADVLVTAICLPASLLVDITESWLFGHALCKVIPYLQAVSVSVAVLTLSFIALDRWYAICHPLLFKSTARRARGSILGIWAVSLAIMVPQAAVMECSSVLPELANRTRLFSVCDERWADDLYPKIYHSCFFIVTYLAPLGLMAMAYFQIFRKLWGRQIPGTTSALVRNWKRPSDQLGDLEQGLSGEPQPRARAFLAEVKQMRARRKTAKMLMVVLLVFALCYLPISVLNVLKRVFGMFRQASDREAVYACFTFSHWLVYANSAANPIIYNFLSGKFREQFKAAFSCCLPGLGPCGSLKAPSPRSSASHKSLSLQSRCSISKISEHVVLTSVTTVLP
GPR7 antag: GPR7 receptor antagonists, primary screen, cell-based, fluorescence, single concentration. GPR7-expressing cells, fluorescence antagonist assay. inhibition, % at 4.4 µM. hit rate 1.1% among 290,000; in the data active = inhibition above about 16%, passing the limit was not always enough;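 also: cells stimulated with the agonist NPW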
TAAR1 antag: human TAAR1 antagonists, primary screen, Fluo-8 calcium fluorescence, CHO RD-HGA16 cells; AID 624466, 2012; inhibition, % at 3 µM; hit rate 1.5% among 360,000; antagonist; Trace amine-associated receptor 1 (Homo sapiens), Q96RJ0;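 active = inhibition above a per-plate cutoff, the mean inhibition of test compounds on that plate plus 3 SD, cut at about 49% in these data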
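Material: RD-HGA16 CHO cells with stable hTAAR1 and Gα16; Dosing: single nominal final test compound concentration of 3 µM; Schedule: seeding 17-24 h prior, 75-min 37 °C, 30-min RT dye loading; Detection: kinetic Fluo-8 calcium fluorescence measurement; Measure: % inhibition from peak post-agonist over basal fluorescence ratio; Benchmarks: vehicle and agonist controls.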
OX1R antag-2: OX1R (HCRTR1) antagonists, primary screen, fluorescence, CHO/OX1R cells, Fluo-8 calcium, orexin A | Fluo-8 calcium fluorescence | inhibition, % at 5 µM | hit rate 0.43% among 330,000 | AID 434989, 2010;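 active = inhibition above its plate's threshold, mean inhibition of all tested compounds on the plate plus 3 SD, cut at about 37% in these data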
TAAR1 ag: human TAAR1 agonists, primary screen, Fluo-8 calcium fluorescence, CHO RD-HGA16 cells | Trace amine-associated receptor 1 (Homo sapiens), Q96RJ0 | vehicle wells 0%, saturating PEA agonist 100% | activation, % at 3 µM | hit rate 0.99% among 360,000 | AID 624467, 2012;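 active = activation above the mean activation of all test compounds in the run plus 3 SD, cut at about 38% in these data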
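test system = CHO RD-HGA16 cells carrying human TAAR1 plus Gα16 | schedule = 17-24 h seeding, 75 min 37 °C dye, 30 min RT | compound dosing = 3 µM single concentration | control set = DMSO and PEA EC100 | replicates = n 1 | signal = Fluo-8 fluorescence, 5 s baseline then 140 s kinetic read | measure = percent activation vs PEA EC100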
Numbers stand for hits; n = inactive; x = not tested or not shown. The list is not random: actives were taken first. Their share in the collection is about 4.6%.

SMILES	CHO parental Ca	OX1R antag-1	GPR7 antag	TAAR1 antag	OX1R antag-2	TAAR1 ag
O=S1(=O)CC(N2CCCCC2)CN1Cc1cn(Cc2ccc(Cl)cc2)nn1 (configuration not stated)	x	x	x	n	x	n
NC(=O)c1c(N)[nH]c(C(=O)c2ccccc2)c1-c1ccc2ccccc2c1	x	x	x	n	x	n
Cc1ccc(SCC(=O)N(Cc2nc(-c3ccccc3)no2)C(C)C)cc1	45.8	n	n	n	n	n
O=C(Cc1ccc(Cl)cc1)Nc1ccc(SC(F)F)cc1	n	n	n	55	n	n
COC(=O)[C@]12CCCCC=C1N(CCc1ccc(OC)c(OC)c1)C(=O)[C@H](CC(=O)N1CCCCC1)C2	x	x	x	52	x	n
COc1ccc(Sc2ccc(NC(=O)c3ccccc3Cl)cc2C#N)cc1	n	n	n	n	n	n
CCCCOCC1CN(CCCC)S(=O)(=O)c2c(Oc3ccc(SC)c(C)c3)cccc2O1 (configuration not stated)	x	x	x	n	x	n
COC(=O)CSc1nc2c(c(-c3ccco3)c1C#N)CCCC2	n	n	n	x	n	x
COCCCNC(=O)/C(C#N)=C/c1c(N2CCN(c3cccc(Cl)c3)CC2)nc2c(C)cccn2c1=O	n	n	n	n	n	n
CC(C)c1ccc(/C=C2\SC(N3CCOCC3)=NC2=O)cc1	n	n	n	n	n	n
O=C(COc1ccc(-n2cnnn2)cc1)Nc1ccc(F)c(F)c1F	30.0	n	x	n	n	n
Cn1c2ccccc2c2c(=O)oc3ccccc3c21	n	61	x	n	n	n
CCCCCOC(=O)Nc1nnc(CCCCC)s1	n	n	19	n	n	n
O=S1(=O)N[C@H](Cc2ccccc2)COc2cc(N3CCOCC3)ccc21	x	x	x	n	x	n
CSc1nc2nc(-c3cccs3)cc(C(F)(F)F)c2c(=O)[nH]1	n	n	n	n	n	n
Cc1cc(CNC(=O)C(C)n2cc([N+](=O)[O-])cn2)c2ccccc2n1 (configuration not stated)	n	68.7	n	n	n	n
C#Cc1cccc(Nc2nc(NC(C)C)nc3ccsc23)c1	x	x	x	n	x	n
NC(=O)c1ccccc1NS(=O)(=O)c1cccs1	n	n	n	n	n	n
COc1ccc2cc(C(=O)C3CCCN(Cc4cnc(N5CCOCC5)s4)C3)ccc2c1 (configuration not stated)	n	n	n	n	n	40.1
COC(=O)[C@]12CCCCC=C1N(CCC1=CCCCC1)C(=O)[C@H](CC(=O)NCCc1ccccc1OC)C2	x	x	x	n	x	n
CCC(=O)Nc1ccc(C(=O)Nc2ccc3c(c2)OCO3)cc1	n	n	n	n	n	n
CC1=C(C(=O)N2CCOCC2)CC(CC(=O)NCc2ccco2)C(=O)N1Cc1ccc(C(C)(C)C)cc1 (configuration not stated)	x	x	x	n	x	n
COc1ccc([N+](=O)[O-])cc1NC(C)C	n	n	n	n	n	n
FC(F)(F)c1cc(C(F)(F)F)c2ccc(N3CCN(c4ccc(Cl)cc4)CC3)nc2n1	n	n	n	n	n	n
COc1cc(NC(=O)c2cccc3c2C(=O)N(C2CCCCC2)C3)cc(OC)c1OC	n	n	n	52.9	n	n
SMILES	CHO parental Ca	OX1R antag-1	GPR7 antag	TAAR1 antag	OX1R antag-2	TAAR1 ag
CCCCn1c(N)c(N(CC(C)C)C(=O)c2ccco2)c(=O)[nH]c1=O	n	n	x	n	n	n
N#Cc1cc(Nc2c(N)nc[nH]c2=O)c([N+](=O)[O-])cc1C#N	n	48.1	n	n	n	n
COCCNC(=O)CN(c1cc(Cl)ccc1OC)S(=O)(=O)c1ccc(C)c([N+](=O)[O-])c1	n	n	n	n	n	n
Cc1ccc(S(=O)(=O)N2c3ccccc3-c3c(ssc3=S)C2(C)C)cc1	n	88	n	n	42	n
CC(=O)N1CCN(c2ccc(N3CCN(C(C)=O)[C@H](C)C3)c(C)c2)[C@H](C)C1	x	x	x	n	x	n
CN(C)S(=O)(=O)c1cccc(NC(=O)CSc2nc3ccccc3[nH]2)c1	n	n	n	n	n	n
Cc1ccc(CNC(=O)c2ccc(N(C)S(=O)(=O)c3ccccc3)cc2)cc1	n	n	n	n	n	n
Fc1ccc(CCNC(=S)Nc2ccc(F)c(Cl)c2)cc1	32	n	n	n	n	n
COc1ccc(CCNC(=O)c2cccc(S(=O)(=O)N3CCCC3)c2)cc1	x	x	x	n	x	n
COc1cccc2c1nc(C)c1cc(C)oc12	n	n	n	n	n	n
NCCc1nnc(SCc2ccc(F)cc2)o1	n	n	n	n	n	n
CCOCCCNC(=O)/C(C#N)=C/c1cc(OC)c(O)c([N+](=O)[O-])c1	n	42	n	n	n	n
O=c1[nH]c2ccc(Cl)cc2c(-c2ccccc2)c1SC(=S)N1CCOCC1	n	n	n	56	n	n
COc1ccc(-c2noc(CCCCC(=O)N3CCN(c4cc(C)ccc4C)CC3)n2)cc1	74	38	x	n	75	n
O=C(Nc1ccc(Cl)c(Cl)c1)N1CCCCCC1	33.5	n	n	n	n	n
Cc1ccccc1OCCn1c(S(=O)(=O)O)nc2c(N)ncnc21	n	n	n	n	n	n
COc1ccc(NC(=O)Nc2ccc3c(c2)N(C)C(=O)CS3)cc1OC	n	n	n	n	n	n
CCOC(=O)c1cc(OC(=O)Cc2ccc(OC)c(S(=O)(=O)N3CCOCC3)c2)cc(C(=O)OCC)c1	x	x	x	n	x	n
Cc1cc(C)c2c(N)c(C(=O)c3ccccc3Cl)sc2n1	n	n	n	n	n	n
CN(CC(=O)Nc1ccc(Cl)c(C(F)(F)F)c1)C(=O)c1cc(=O)[nH]c2ccccc12	n	n	x	n	n	n
COc1ccc2cc(CNCCOCCOCCNCc3ccc4cc(OC)ccc4c3)ccc2c1	x	x	x	n	x	n
Cc1ccc(Nc2ccc3nonc3c2[N+](=O)[O-])cc1	n	64	n	n	n	n
CC(=O)C(C(C)=O)c1c(Cl)c(O)c(O)c2c(C(=O)c3ccccc3)coc12	n	n	n	n	n	39.0
Cc1ccc(NC(=O)c2ccc(Br)o2)c([N+](=O)[O-])c1	x	x	x	n	x	n

Bioassay records (PubChem)
